One block for each molecule: values may come before it. Calls of active or inactive are those of the source. The rule behind the calls is not given here.
Assays:
[1] = tested on: HCT-116; experiment: Effect on ATP homeostasis in human HCT116 cells assessed as reduction in ATP level after 3 hrs in absence of glucose by ATP bioluminescent assay; format: ADME, cell-based; details: for IC50: Homo sapiens, HCT-116, 3 h; for Activity: human, hct-116, 3 h
Summary of the method: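 HCT-116 cells attached overnight on poly-D-lysine plates in McCoy's 5A/10% FBS, then switched to glucose-free DMEM with 2mM sodium pyruvate and 2mM L-glutamine containing compound (0.1% final DMSO). After 3 h at 37°C, 5% CO2, cells were lysed in Somatic Cell ATP Releasing Reagent and ATP was read by luciferase bioluminescence, normalized to DMSO control.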

[2] = species: Homo sapiens; experiment: Inhibition of Wnt/beta-catenin signaling in human U2OS cells expressing GFP-fused Fzd1 assessed as GFP-Fzd1 internalization by measuring number of punctate formed at 12.5 uM after 6 hrs by confocal microscopic method; format: cell-based
Summary of the method: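 U2OS cells stably expressing Frizzled1-GFP were plated in confocal dishes for 24 h, then treated with 12.5 μM compound in DMSO or DMSO for 6 h at 37°C and fixed in 4% paraformaldehyde. Confocal images (488-nm excitation) were read twice, blinded, and punctate was scored versus control on a 0–5 scale (0, 1, 3, 5).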

[3] = (§1) Inhibition of Wnt/beta-catenin signaling (unknown origin) expressed in HEK293 cells assessed as inhibition of Wnt3A-stimulated beta-catenin response transcription after 6 hrs by TOPflash dual luciferase reporter gene assay; format: cell-based; details: Homo sapiens, HEK293, 6 h
Summary of the method: (§2)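 HEK293 cells stably carrying p8xTOPFlash and Renilla pRL-TK were seeded at confluency and given Wnt-3A conditioned medium (from L Wnt-3A cells) containing compound, 0.04–10 μM, or DMSO for 6 h. Lysates were read by dual-luciferase assay. The DMSO/Wnt3A signal was set as 100%, and curves were fit (mean ± SEM, n ≥ 3). Percent inhibition at 10 μM was reported where no IC50 could be fitted.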

[4] = tested on: HCT-116; experiment: Effect on ATP homeostasis in human HCT116 cells assessed as reduction in ATP level at 0.5 to 2 uM after 3 hrs in glucose supplemented media by ATP bioluminescent assay; format: ADME, cell-based; details: hct-116, 3 h
Summary of the method: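 HCT-116 cells attached overnight on poly-D-lysine plates, then treated 3 h at 37°C in DMEM with 2mM sodium pyruvate, 2mM L-glutamine and 5mM glucose (0.1% final DMSO). ATP was read by luciferase bioluminescence after lysis with Somatic Cell ATP Releasing Reagent, normalized to DMSO control.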

[5] = species: Homo sapiens; experiment: Inhibition of Wnt/beta-catenin signaling in human HCT116 cells assessed as downregulation of cytosolic beta-catenin protein expression at 5 uM after 18 hrs by Western blot method; format: cell-based
Summary of the method: (§3)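 HCT-116 (McCoy's 5A) or SW480 (MEM) cells, each with 10% FBS, were grown 48 h on poly-D-lysine-coated wells to 60–80% confluency. Fresh medium with compound or DMSO (0.1% final) was added for 18 h. Cytosolic fractions (β-catenin, Axin2) were isolated with hypotonic buffer, or whole cells were lysed in Laemmli buffer (c-Myc, Cyclin D1, Survivin). Immunoblots used β-actin as loading control.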

[6] = species: Homo sapiens; experiment: Inhibition of Wnt/beta-catenin signaling in human SW480 cells assessed as downregulation of Cyclin D1 protein expression at 5 uM after 18 hrs by Western blot method; format: cell-based; summary of the method: as §3
[7] = species: Homo sapiens; experiment: Inhibition of Wnt/beta-catenin signaling in human HCT116 cells assessed as downregulation of cytosolic Axin2 protein expression at 5 uM after 18 hrs by Western blot method; format: cell-based; summary of the method: as §3
[8] = tested on: HEK293 (Homo sapiens); experiment: Effect on ATP homeostasis in human HEK293 cells assessed as reduction in ATP level after 3 hrs in absence of glucose by ATP bioluminescent assay; details: HEK293, 3 h
[9] = tested on: HCT-116; experiment: Effect on ATP homeostasis in human HCT116 cells assessed as reduction in ATP level at 0.63 uM after 3 hrs in absence of glucose by ATP bioluminescent assay; format: ADME, cell-based; details: hct-116, 3 h
[10] = species: Homo sapiens; experiment: Inhibition of Wnt/beta-catenin signaling in human HCT116 cells assessed as downregulation of c-Myc protein expression at 5 uM after 18 hrs by Western blot method; format: cell-based; summary of the method: as §3
[11] = species: Homo sapiens; experiment: as §1; format: cell-based; summary of the method: as §2
[12] = species: Homo sapiens; experiment: Inhibition of Wnt/beta-catenin signaling in human SW480 cells assessed as downregulation of survivin protein expression at 5 uM after 18 hrs by Western blot method; format: cell-based; summary of the method: as §3
[13] = species: Homo sapiens; experiment: Inhibition of Wnt/beta-catenin signaling in human SW480 cells assessed as downregulation of cytosolic beta-catenin protein expression at 5 uM after 18 hrs by Western blot method; format: cell-based; summary of the method: as §3
[14] = species: Homo sapiens; experiment: Inhibition of Wnt/beta-catenin signaling (unknown origin) expressed in HEK293 cells assessed as inhibition of Wnt3A-stimulated beta-catenin response transcription at 0.63 uM after 6 hrs by TOPflash dual luciferase reporter gene assay relative to control; format: cell-based
Summary of the method: (§4)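 TOPFlash/Renilla stable HEK293 cells were split from the same batch as parallel ATP assay plates, attached overnight, then treated 6 h with compound in Wnt-3A conditioned medium. Dual-luciferase read-out was taken relative to the DMSO control. Three separate experiments used different cell batches.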

[15] = species: Homo sapiens; experiment: Inhibition of Wnt/beta-catenin signaling in human SW480 cells assessed as downregulation of c-Myc protein expression at 5 uM after 18 hrs by Western blot method; format: cell-based; summary of the method: as §3
[16] = species: Homo sapiens; experiment: Inhibition of Wnt/beta-catenin signaling in human HCT116 cells assessed as downregulation of Cyclin D1 protein expression at 5 uM after 18 hrs by Western blot method; format: cell-based; summary of the method: as §3
[17] = species: Homo sapiens; experiment: Inhibition of Wnt/beta-catenin signaling in human SW480 cells assessed as downregulation of cytosolic Axin2 protein expression at 5 uM after 18 hrs by Western blot method; format: cell-based; summary of the method: as §3
[18] = species: Homo sapiens; experiment: Inhibition of Wnt/beta-catenin signaling in human HCT116 cells assessed as downregulation of survivin protein expression at 5 uM after 18 hrs by Western blot method; format: cell-based; summary of the method: as §3
[19] = tested on: HCT-116; experiment: Effect on ATP homeostasis in human HCT116 cells assessed as reduction in ATP level at 0.31 uM after 3 hrs in absence of glucose by ATP bioluminescent assay; format: ADME, cell-based; details: hct-116, 3 h
[20] = species: Homo sapiens; experiment: Inhibition of Wnt/beta-catenin signaling (unknown origin) expressed in HEK293 cells assessed as inhibition of Wnt3A-stimulated beta-catenin response transcription at 10 uM after 6 hrs by TOPflash dual luciferase reporter gene assay relative to control; format: cell-based; summary of the method: as §2
[21] = species: Homo sapiens; experiment: Inhibition of Wnt/beta-catenin signaling (unknown origin) expressed in HEK293 cells assessed as inhibition of Wnt3A-stimulated beta-catenin response transcription at 0.16 uM after 6 hrs by TOPflash dual luciferase reporter gene assay relative to control; format: cell-based; summary of the method: as §4
[22] = tested on: HCT-116; experiment: Effect on ATP homeostasis in human HCT116 cells assessed as reduction in ATP level at 0.16 uM after 3 hrs in absence of glucose by ATP bioluminescent assay; format: ADME, cell-based; set-up: scale not given: the % may be the effect or the level left; details: hct-116, 3 h
[23] = tested on: HCT-116; experiment: Effect on ATP homeostasis in human HCT116 cells assessed as reduction in ATP level at 2 uM after 3 hrs in glucose supplemented media by ATP bioluminescent assay; details: hct-116, 3 h
[24] = species: Homo sapiens; experiment: Inhibition of Wnt/beta-catenin signaling (unknown origin) expressed in HEK293 cells assessed as inhibition of Wnt3A-stimulated beta-catenin response transcription at 0.31 uM after 6 hrs by TOPflash dual luciferase reporter gene assay relative to control; format: cell-based
Summary of the method: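 HEK293 cells stably carrying p8xTOPFlash and a Renilla luciferase control (pRL-TK), grown in MEM with 10% FBS and 1ug/mL puromycin. Cells were seeded at confluence, then given Wnt-3A conditioned medium (from L Wnt-3A cells) with compound (0.04 to 10μM) or DMSO for 6 h. Lysates were read by dual luciferase, with the Wnt3A + DMSO signal set as 100%.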

IC50 [1]: < 250 nM
IC50 [3]: 1540 nM
Compound: O=[N+]([O-])c1ccc2nc(-c3cc(Cl)cc(Cl)c3O)[nH]c2c1
Activity [2]: 2
Activity [4]: Toxic

IC50 [1]: 6000 nM
Activity [1]: Dose-dependent effect
IC50 [3]: 620 to 1150 nM
Compound: O=[N+]([O-])c1ccc2[nH]c(-c3cc(F)ccc3O)nc2c1
Activity [2]: 2
inhibition [5]: Active
inhibition [6]: Active
inhibition [7]: Active
EC50 [8]: > 5000 nM
Activity [9]: Non-Toxic
inhibition [10]: Active
inhibition [11]: Dose-dependent effect
inhibition [12]: Active
inhibition [13]: Active
inhibition [14]: Active
inhibition [15]: Active
inhibition [16]: Active
inhibition [17]: Active
inhibition [18]: Active
Activity [4]: Non-Toxic

IC50 [3]: 3200 nM
Compound: Cc1ccc(S(=O)(=O)Nc2ccc(Cl)cc2-c2nc3cc(C(F)(F)F)ccc3[nH]2)cc1
Activity [2]: 0

Activity [1]: Dose-dependent effect
IC50 [3]: 230 to 270 nM
Compound: Oc1ccc(Cl)cc1-c1nc2cc(C(F)(F)F)ccc2[nH]1
Activity [2]: 3
inhibition [5]: Active
inhibition [21]: 40 to 50%
inhibition [6]: Active
inhibition [7]: Active
EC50 [8]: ≥ 5000 nM
inhibition [10]: Active
inhibition [11]: Dose-dependent effect
inhibition [12]: Active
inhibition [13]: Active
inhibition [15]: Active
Activity [22]: Non-Toxic
inhibition [16]: Active
inhibition [17]: Active
inhibition [18]: Active
Activity [4]: Non-Toxic

IC50 [3]: 1690 nM
Compound: Cc1ccc(O)c(-c2nc3cc([N+](=O)[O-])ccc3[nH]2)c1
Activity [2]: 0
Activity [4]: Non-Toxic

IC50 [3]: 4190 nM
Compound: COc1ccc(O)c(-c2nc3cc([N+](=O)[O-])ccc3[nH]2)c1
Activity [2]: 0

IC50 [1]: < 250 nM
IC50 [3]: 1500 nM
Compound: Cc1ccc(S(=O)(=O)Nc2ccc(Cl)cc2C(=O)Nc2ccc([N+](=O)[O-])cc2Cl)cc1
Activity [2]: 3

IC50 [1]: 250 nM
Activity [1]: Dose-dependent effect
IC50 [3]: 120 to 280 nM
Activity [22]: > 80%
Compound: O=C(Nc1ccc([N+](=O)[O-])cc1Cl)c1cc(Cl)ccc1O [NICLOSAMIDE]
Activity [2]: 5
inhibition [5]: Active
inhibition [21]: 40 to 50%
inhibition [6]: Active
inhibition [7]: Active
EC50 [8]: 56 nM
inhibition [10]: Active
inhibition [11]: Dose-dependent effect
inhibition [12]: Active
inhibition [13]: Active
inhibition [15]: Active
inhibition [16]: Active
inhibition [17]: Active
inhibition [18]: Active
Activity [4]: Toxic

IC50 [3]: 7650 nM
Compound: Oc1ccc(Cl)cc1-c1nc2cc(F)ccc2[nH]1
Activity [2]: 0

IC50 [3]: 4440 nM
Compound: O=[N+]([O-])c1ccc2nc(-c3ccccc3O)[nH]c2c1
Activity [2]: 0

IC50 [3]: 2670 nM
Compound: Oc1ccc(Cl)cc1-c1nc2ccccc2[nH]1
Activity [2]: 0

IC50 [3]: 1270 nM
Compound: COc1ccc2[nH]c(-c3cc(Cl)ccc3O)nc2c1
Activity [2]: 0

The next lines start with the molecule.

Compound: O=[N+]([O-])c1ccc2[nH]c(-c3cc(Cl)ccc3O)nc2c1
Activity [1]: Dose-dependent effect
Activity [19]: Non-Toxic
Activity [4]: Non-Toxic

Compound: O=S(=O)(Nc1ccccc1-c1nc2cc(C(F)(F)F)ccc2[nH]1)c1c(F)cccc1F
Activity [2]: 0
inhibition [20]: 8%

Compound: Cc1ccc(S(=O)(=O)Nc2ccccc2-c2nc3cc(C(F)(F)F)ccc3[nH]2)cc1
Activity [2]: 0
inhibition [20]: 57%

Compound: Cc1ccc(S(=O)(=O)Nc2ccccc2-c2nc3cc([N+](=O)[O-])ccc3[nH]2)cc1
Activity [2]: 0
inhibition [20]: 53%

Compound: CC[C@H]1/C=C/C=C/C[C@@H](C)[C@H](O)[C@@](C)(O)C(=O)[C@@H](C)[C@H](O)[C@@H](C)C(=O)[C@@H](C)[C@H](O)[C@@H](C)/C=C/C(=O)O[C@@H]2[C@H](C)[C@H](CC1)O[C@]1(CC[C@H](C)[C@H](C[C@@H](C)O)O1)[C@H]2C [OLIGOMYCIN]
Activity [23]: Toxic

Compound: CS(=O)(=O)Nc1ccccc1-c1nc2cc(C(F)(F)F)ccc2[nH]1
Activity [2]: 0
inhibition [20]: 74%

Compound: O=[N+]([O-])c1ccc2nc(-c3cc(Cl)ccc3O)[nH]c2c1
Activity [2]: 3
inhibition [5]: Active
inhibition [6]: Active
inhibition [7]: Active
inhibition [24]: 40%
EC50 [8]: 2900 nM
inhibition [10]: Active
IC50 [3]: 360 to 480 nM
inhibition [11]: Dose-dependent effect
inhibition [12]: Active
inhibition [13]: Active
inhibition [15]: Active
inhibition [16]: Active
inhibition [17]: Active
inhibition [18]: Active

Compound: Cc1ccc(S(=O)(=O)Nc2ccc(Cl)cc2-c2nc3cc([N+](=O)[O-])ccc3[nH]2)cc1
Activity [2]: 0
inhibition [20]: 48%

Compound: N#CC(C#N)=NNc1ccc(OC(F)(F)F)cc1
Activity [23]: Toxic

Compound: CS(=O)(=O)Nc1ccccc1-c1nc2cc([N+](=O)[O-])ccc2[nH]1
Activity [2]: 0
inhibition [20]: 50%

Compound: O=[N+]([O-])c1ccc2[nH]c(-c3ccccc3NS(=O)(=O)c3c(F)cccc3F)nc2c1
Activity [2]: 0
inhibition [20]: 15%

Compound: CCCCCC[C@H]1C(=O)O[C@H](C)[C@H](NC(=O)c2cccc(NC=O)c2O)C(=O)O[C@@H](C)[C@@H]1OC(=O)CC(C)C [ANTIMYCIN A]
Activity [23]: Toxic
